# Sampled rows, rich in hits. Any-hit rate of the full collection: about 1.9%.
# VIM-2 inhibitor: blocks Pseudomonas aeruginosa VIM-2 metallo-beta-lactamase; 290,000 compounds, 0.89% hits; inhibition, % at 5.6 µM; purified VIM-2, nitrocefin hydrolysis, epi-absorbance fluorescence;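 active means inhibition above the mean of all tested compounds plus 3 SD, cutoff set per screening run, cut at about 7.5% in these data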;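 further: red hydrolysis product quenches plate fluorescence so inhibitors raise well fluorescence; 0% = enzyme with DMSO and 100% = DMSO without enzyme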
# HCV core dimer: blocks dimerization of HCV core protein. TR-FRET GST/Flag-core106 dimerization, 1536-well. inhibition, % at 5 µM. 300,000 compounds, 0.33% hits;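 active means inhibition above the mean of all tested compounds plus 3 SD, set per screening campaign, cut at about 45% in these data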
#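 System: GST-tagged and Flag-tagged HCV core protein residues 1-106 / Input: core106 proteins, GST 13.5 nM and Flag 17 nM / Buffer or medium: KF-containing HEPES buffer, pH 7.45, DTT, CHAPS, BSA / Probe or stimulus: Eu-anti-GST and XL665-anti-Flag labelled anti-tag antibodies / Schedule: 4 h, 22.5 °C incubation / Technique: TR-FRET 671 and 617 nm emission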
# NadD block: blocks S. aureus nicotinate mononucleotide adenylyltransferase. inhibition, % at 20 µM. purified NadD enzyme, colorimetric absorbance read-out. 360,000 compounds, 0.78% hits. AID 602399; in the data active means inhibition above about 26%
# IMP-1 inh-1: inhibitors of Pseudomonas aeruginosa IMP-1 metallo-beta-lactamase | inhibition, % at 5.6 µM | 290,000 compounds, 0.45% hits | purified IMP-1, nitrocefin hydrolysis, epi-absorbance fluorescence | AID 1556;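 active means inhibition above the mean plus 3 SD of all compounds in the same screening run, cut at about 4.5% in these data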;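 further: 0% = IMP-1 with DMSO and 100% = DMSO wells lacking enzyme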
#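 System: purified IMP-1; amount: IMP-1 0.2 nM before substrate addition; compound: single dose, 5.6 µM; times: 25 °C, 15 min preincubation, 25 min reaction; signal: Epi-absorbance via hydrolysed-nitrocefin quenching of white-plate fluorescence, 480/530 nm, EDTA stop; benchmarks: DMSO with and without IMP-1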
# IMP-1 inh-2: IMP-1 inhibition, counter-screen for VIM-2 inhibitors | purified IMP-1, nitrocefin hydrolysis, epi-absorbance fluorescence | 1,300 tested, under 10 active | inhibition, % at 5.6 µM | shares compounds with VIM-2 inhibitor; call rule not given here;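 further: 0% = enzyme with vehicle and 100% = vehicle without enzyme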
# VIM-2 FRET inh: counter-screen for VIM-2 inhibitors: epi-absorbance artifacts via FRET; inhibition, % at 5.6 µM; shares compounds with VIM-2 inhibitor; 1,300 compounds, 23% hits; purified VIM-2, CCF2 FRET substrate hydrolysis;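 active means inhibition above the mean of all tested compounds plus 3 SD, cut at about 19% in these data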;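 further: 0% = VIM-2 plus DMSO and 100% = no enzyme wells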
# TEM-1 counter: blocks E. coli TEM-1 beta-lactamase in VIM-2 selectivity screen. inhibition, % at 5.6 µM. 1,300 compounds, 3% hits. shares compounds with VIM-2 inhibitor. Purified TEM-1, nitrocefin hydrolysis, epi-absorbance fluorescence;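 active means inhibition above that campaign's mean inhibition plus 3 SD, cut at about 0.46% in these data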;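 further: 0% = TEM-1 with DMSO and 100% = TEM-1 with 100 µM potassium clavulanate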
# Target sequence (P62593 whole entry, looked up): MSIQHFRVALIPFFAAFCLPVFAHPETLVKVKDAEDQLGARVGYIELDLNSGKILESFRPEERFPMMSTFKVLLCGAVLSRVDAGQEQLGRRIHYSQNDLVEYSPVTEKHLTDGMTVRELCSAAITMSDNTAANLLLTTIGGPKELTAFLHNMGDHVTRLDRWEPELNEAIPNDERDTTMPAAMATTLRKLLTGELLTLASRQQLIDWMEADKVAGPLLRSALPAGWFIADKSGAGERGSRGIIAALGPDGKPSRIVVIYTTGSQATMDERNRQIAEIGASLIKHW
# VIM-2 inh conf: confirmation of P. aeruginosa VIM-2 metallo-beta-lactamase inhibitors | 1,300 compounds, 96% hits | shares compounds with VIM-2 inhibitor | purified VIM-2, nitrocefin hydrolysis, epi-absorbance | inhibition, % at 5.6 µM;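 active means inhibition of the VIM-2 beta-lactamase enzyme above about 11% from the earlier first-round screen, limit read from the data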;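 further: 0% = VIM-2 with DMSO and 100% = buffer wells without enzyme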
# Numbers without * were called inactive; / = no result given.
SMILES,VIM-2 inhibitor,HCV core dimer,NadD block,IMP-1 inh-1,IMP-1 inh-2,VIM-2 FRET inh,TEM-1 counter,VIM-2 inh conf
O=C1C2C3C=CC(C2C(=O)N1CCO)C1C(=O)N(CCO)C(=O)C31 (stereo not drawn),-1,5,2,-2,/,/,/,/
Cn1c(-c2sccc2OCc2ccccc2)n[nH]c1=S,35*,-4,15,-2,-2,72*,-7,54*
CC(C)=C(NC(=O)c1ccccc1)C(=O)Nc1cccc(C)c1,-3,6,2,-2,/,/,/,/
COc1cccc(C(=O)N2CCC(C(=O)NCc3ccc(C)cc3)CC2)c1,0,-9,-3,0,/,/,/,/
O=C(CN(Cc1ccccc1)S(=O)(=O)c1ccc(F)cc1)NCc1cccnc1,-1,-4,-2,-1,/,/,/,/
COC(=O)c1sc(NC(=O)c2cc(-c3ccccc3)nc3ccccc23)c(C#N)c1C,1,45,21,-2,/,/,/,/
CN(C(=O)COC(=O)c1nc(Cl)c(Cl)c(Cl)c1Cl)C1CCS(=O)(=O)C1 (stereo not drawn),1,/,0,-1,/,/,/,/
O=C(O)C(C(O)c1ccc([N+](=O)[O-])cc1)[n+]1ccccc1 (stereo not drawn),/,-15,2,/,/,/,/,/
CC(C)C[C@@H](CN1CCC[C@@H]1CN1C(=O)C(=O)NC[C@@H]1Cc1ccccc1)N1C[C@H](Cc2ccc(O)cc2)N(CC2CCCCCC2)C(=O)C1=O,/,/,24,/,/,/,/,/
Nc1nn2c(C(F)(F)F)cc(=O)[nH]c2c1N=Nc1cccc(F)c1,-4,-9,1,-5,/,/,/,/
CC(C)(C)C(=O)Nc1ccc(S(=O)(=O)Nc2nccs2)cc1,-4,-4,-4,-5,/,/,/,/
COCCCNc1nc(N)c([N+](=O)[O-])c(Nc2cc(OC)ccc2OC)n1,-1,3,-11,-3,/,/,/,/
Cc1c(OCC(=O)NCc2ccncc2)ccc2c3c(c(=O)oc12)CCC3,50*,2,5,-6,-2,-5,-13,57*
CCC(=O)Nc1ccc2c(c1)Cc1cc([N+](=O)[O-])ccc1-2,/,/,-4,/,/,/,/,/
CC(C)C[C@H]1CNC(=S)N1CC1CCCN1C[C@H](Cc1ccc(O)cc1)N1C[C@H](Cc2ccccc2)N(CC2CCCCCC2)C1=S (stereo partly drawn),/,/,22,/,/,/,/,/
COc1ccccc1N1C(=O)c2cccc3c(C(=O)O)ccc(c23)C1=O,-3,3,1,0,/,/,/,/
O=C(COc1cc2oc(=O)c3c(c2cc1Cl)CCC3)NCc1ccncc1,28*,1,2,-3,-3,-4,-3,35*
CCN(CC)CCOC(=O)c1cccc2c1-c1ccccc1C2O (stereo not drawn),25*,-3,-5,0,-5,4,-9,43*
Cc1sc2ncnc(NCCc3ccc(S(N)(=O)=O)cc3)c2c1C,19*,-6,-3,-6,-3,-5,-7,16*
O=C(Nc1cccc(NC(=O)c2cccc(Cl)c2)c1)c1cccnc1,0,4,1,-2,/,/,/,/
O=C(CNc1cccc(S(=O)(=O)N2CCCC2)c1)Nc1ccc(C(F)(F)F)cc1,/,-7,-4,/,/,/,/,/
Oc1[nH]c2ccccc2c1C=Nc1ccccc1,12*,-10,-8,-1,-2,25*,-4,21*
O=C1C(=O)N(Cc2cccnc2)C(c2ccccn2)/C1=C(/O)c1ccc(F)cc1 (stereo not drawn),52*,-8,12,-3,-2,76*,-6,69*
CCN(CC)CCNC(=O)c1cc2c(=O)n(CC)c3ccccc3c2s1,14*,1,-10,-4,-2,-1,-4,21*
Cc1c(C(=O)NC2CCCC2)oc2ccccc12,/,/,-10,/,/,/,/,/
SMILES,VIM-2 inhibitor,HCV core dimer,NadD block,IMP-1 inh-1,IMP-1 inh-2,VIM-2 FRET inh,TEM-1 counter,VIM-2 inh conf
CCCCC(CC)C(=O)Nc1cc(C(=O)NCc2ccc(C)cc2)ccc1N1CCC2(CC1)CC(c1cccc(Br)c1)=NO2 (stereo not drawn),/,-11,28,/,/,/,/,/
Cc1c(CC(=O)O)c(=O)oc2c(C)c3occ(-c4ccc(F)cc4)c3cc12,15*,/,11,2,1,5,-12,25*
CCN1CCN(CCCNC(=O)c2cc3c(=O)oc4ccc(C)cc4c3s2)CC1,13*,3,-18,0,-4,0,-11,19*
CCN(CC)CCCNC(=O)c1cc2c(=O)n(CC)c3ccccc3c2s1,14*,2,-3,-2,-2,1,-5,21*
COc1cc2oc3ccccc3c(=O)c2cc1OC,14*,-2,-2,-2,-3,0,-4,18*
O=C(NCCCN1CCCCCC1)c1cc2c(=O)oc3ccccc3c2s1,16*,-1,26,0,-3,2,-14,25*
CCN(CC(=O)Nc1c(F)cccc1F)C(=O)CCC(=O)c1ccc(C)cc1,/,-2,3,/,/,/,/,/
O=C(O)CC1c2ccccc2CCN1S(=O)(=O)c1cccs1 (stereo not drawn),/,0,-3,/,/,/,/,/
CCN(CC)CCCNC(=O)c1cc2c(Cl)nc3ccccc3c2s1,22*,-10,1,-1,-2,6,-6,32*
Cc1c(OC(C)C(=O)NCC(O)c2ccccc2)ccc2c3c(c(=O)oc12)CCC3 (stereo not drawn),19*,4,-4,0,-3,-1,-8,24*
COc1ccc(/C=N/n2c(SC)nnc2-c2ccccc2)cc1C,7,13,2,-3,/,/,/,/
COc1ccc(C(=O)NC(C)c2ccc(-n3ccnc3)cc2)c(OC)c1OC (stereo not drawn),30*,-5,4,-2,-4,-6,-7,40*
NNC(=S)Nc1cccc(-c2n[nH]c(=S)o2)c1,15*,4,-1,-2,-4,18*,-9,9.2*
COc1cccc(NC(=S)NC(=O)/C=C/c2ccco2)c1,-2,26,15,-2,/,/,/,/
COc1ccc(C(=O)NC(C)c2ccc(-n3ccnc3)cc2)c(OC)c1 (stereo not drawn),22*,-1,5,-3,-5,-7,-8,34*
CCOC(=O)c1sc(NC(=O)CCN2CCN(C)CC2)c(C(=O)OCC)c1C,16*,-2,-12,-2,-3,1,-7,48*
CCN(Cc1ccccc1)C(=O)c1cc2c(=O)oc3ccc(C)cc3c2s1,1,9,0,-4,/,/,/,/
Clc1cccc(-c2ccc(/C=N/n3cnnc3)o2)c1Cl,29*,1,-2,-3,-3,-8,-5,64*
COc1ccc(NC(=O)CCCN2C(=O)C(c3ccccc3)Oc3cccnc32)cc1OC (stereo not drawn),-2,13,-3,-3,/,/,/,/
CCCN(CC(=O)Nc1ccccc1C)C(=O)C1CCN(S(=O)(=O)c2cccc(C(F)(F)F)c2)CC1,/,-4,5,/,/,/,/,/
Cc1ccc(C)c(/C=C/C(=O)c2ccccc(=O)c2O)c1,-4,5,10,3,/,/,/,/
CCN(CC)C(=O)COc1ccc(/C=N/NC(=O)c2cc(-c3ccccc3OC)nc3ccccc23)cc1OC,/,5,5,/,/,/,/,/
CCN1CCN(c2nnc(-c3ccc(C)cc3)c3ccccc23)CC1,-1,9,-7,-1,/,/,/,/
